Measured values pooled from the literature.
Each line is one published result; the experiments were not run side by side.

| Structure (SMILES) | cell line | effect on | action | technique | time | notes | IC50 [µM] |
| --- | --- | --- | --- | --- | --- | --- | --- |
| COc1cc(C2Oc3cc([C@H]4Oc5cc(O)cc(O)c5C(=O)[C@@H]4O)ccc3OC2CO)ccc1O (some centres unmarked) | HepaRG | cell growth or viability | – | MTT | 24 h | – | 142 |
| Nc1ccn([C@@H]2O[C@H](CO)[C@@H](O)C2(F)F)c(=O)n1 | Panc02 | cell growth or viability | – | CCK-8 | 72 h | – | 0.0341 |
| CC1(C)CC[C@]2(C)CC[C@]3(C)C(=CC[C@@H]4[C@@]5(C)CC[C@H](O)C(C)(C)[C@@H]5CC[C@]43C)[C@@H]2C1 | HEp-2 | cell growth or viability | – | WST-1 | 48 h | – | 85.6 |
| CC(C)c1ccccc1S(=O)(=O)c1cc(N)c2ncccc2c1[N+](=O)[O-] | FaDu | cell growth or viability | – | – | 72 h | – | > 20 |
| COc1ccc(-c2nc3ccccc3n2Cc2ccccc2)cc1OC | MCF7 | cell growth or viability | – | MTT | – | – | 22.2 |
| Cc1ccc(S(=O)(=O)N[C@@H](Cc2ccccc2)C(=O)CCl)cc1 | THP-1 | TNF-α release | inhibitor | – | 17 h | LPS-stimulated | 1.08 |
| O=Cc1ccc(CO)o1 | HEp-2 | cell growth or viability | – | WST-1 | 48 h | – | 78.9 |
| CC(C)C[C@H](NC(=O)[C@H](Cc1ccccc1)NC(=O)c1cnccn1)B(O)O | SK-MEL3 | cell growth or viability | – | ATP luminescence | – | – | 0.0099 |
| CCCn1cnc2cc(/C=C/C(=O)NO)ccc2c1=O | SW-620 | cell growth or viability | – | SRB | 48 h | – | 1.34 |
| CC(C)[C@H](N)C(=O)N1CCC[C@H]1B(O)O | NOMO-1 | cell growth or viability | – | ATP luminescence | 5 days | – | 0.031 |
| O=c1cc(-c2ccc(O)c(O)c2)oc2cc(O)cc(O)c12 | HEp-2 | cell growth or viability | – | WST-1 | 48 h | – | 10.7 |
| Nc1ncnc2c1ncn2[C@@H]1O[C@H](CO)[C@@H](O)[C@@H]1O | FaDu | cell growth or viability | – | – | 72 h | – | > 20 |
| CC(C)/N=C1\c2cc(C(N)=O)nc3c(N)c(Cl)c(N)c(c23)N1C | Calu-3 | cell growth or viability | – | – | – | – | 0.77 |
| C=CCn1c(-c2ccc(Cl)cc2)nc2ccccc21 | MCF7 | cell growth or viability | – | MTT | – | – | 79 |
| COc1ccc(C(=O)O[C@@H]2CN3Cc4c(cc5c(c4OC)OCO5)[C@@]24C=C[C@H](OC)C[C@@H]34)cc1 | SAOS-2 | cell growth or viability | – | WST-1 | – | – | > 10 |
| CCCCCCCCCCCC(=O)Oc1c(C)c(O)c(C(=O)/C=C/c2ccccc2)c(OC)c1C | FaDu | cell growth or viability | – | SRB | 72 h | – | > 50 |
| CN1/C(=N/c2ccc(Cl)cc2)c2cc(C(N)=O)nc3c(N)c(Cl)c(N)c1c23 | Calu-3 | cell growth or viability | – | – | – | – | 10.4 |
| COc1ccc(C(=O)O[C@@H]2CN3Cc4c(cc5c(c4OC)OCO5)[C@@]24C=C[C@H](OC)C[C@@H]34)cc1OC | SAOS-2 | cell growth or viability | – | WST-1 | – | – | 2.1 |
| N[C@@H](CC(=O)N1CCN(C(c2ccc(F)cc2)c2ccc(F)cc2)CC1)C(=O)N1Cc2ccccc2C1 | NOMO-1 | cell growth or viability | – | ATP luminescence | 48 h | – | 4.7 |
| c1ccc2c(-c3nc4ccccc4[nH]3)c3ccccc3cc2c1 | MCF7 | cell growth or viability | – | MTT | 48 h | – | 13.2 |
| CCN(CC)CCNC(=O)COc1ccc(OC)cc1 | FaDu | cell growth or viability | – | – | 72 h | – | > 20 |
| O=C(/C=C/c1ccc2ncn(Cc3ccccc3F)c(=O)c2c1)NO | SW-620 | cell growth or viability | – | SRB | 48 h | – | 1.12 |

| Structure (SMILES) | cell line | effect on | action | technique | time | notes | IC50 [µM] |
| --- | --- | --- | --- | --- | --- | --- | --- |
| CC(C)[C@H](N)c1nc2cc(-c3ccncc3F)sc2c(=O)[nH]1 | CAPAN-1 | cell growth or viability | – | MTT | – | – | 0.049 |
| CC(C)C(=O)SCCCCCCC(=O)Nc1nc(-c2ccccc2)cs1 | FaDu | cell growth or viability | – | – | 72 h | – | 4.29 |
| CC(C)NCC(O)c1cc(O)cc(O)c1 (centres unmarked) | THP-1 | TNF-α release | inhibitor | – | 17 h | LPS-stimulated | 0.6 |
| CCCn1cnc2ccc(/C=C/C(=O)NO)cc2c1=O | SW-620 | cell growth or viability | – | SRB | 48 h | – | 2.7 |
| CC(CCc1ccc(O)cc1)NCCc1ccc(O)c(O)c1 (centres unmarked) | THP-1 | TNF-α release | inhibitor | ELISA | 17 h | LPS-stimulated | 0.09 |
| COc1cccc2c1C(=O)c1c(O)c3c(c(O)c1C2=O)C[C@@](O)(C(=O)CO)C[C@@H]3O[C@H]1C[C@H](N)[C@H](O)[C@H](C)O1 | SUM159 | cell growth or viability | – | MTT | 48 h | – | 4 |
| O=C1Nc2ccc(Cl)cc2[C@@](C#CC2CC2)(C(F)(F)F)O1 | FaDu | cell growth or viability | – | – | 72 h | – | > 20 |
| COc1c2c(cc3c1OCO3)[C@]13C=C[C@H](OC)C[C@H]1N(C2)C[C@H]3OC(=O)c1cccc(C)c1 | SAOS-2 | cell growth or viability | – | WST-1 | – | – | > 10 |
| COc1cc(Nc2nccc(-c3cnn4nc(OC)ccc34)n2)cc(C(F)(F)F)c1 | J82 | cell growth or viability | – | ATP luminescence | – | – | 0.85 |
| CCCCc1ccc2[nH]c(NC(=O)OC)nc2c1 | FaDu | cell growth or viability | – | – | 72 h | – | 0.153 |
| Cc1ccc(O)cc1 | B16F0 | cell growth or viability | – | MTT | 48 h | – | 1900 |
| Cc1ccc2nc(-c3ccc(Cl)c(Cl)c3)[nH]c2c1 | MCF7 | cell growth or viability | – | MTT | 48 h | – | 50.8 |
| N#Cc1cc([N+](=O)[O-])c2sc(C(N)=O)[n+]([O-])c2c1 | THP-1 | TNF-α release | inhibitor | – | 17 h | LPS-stimulated | 2.96 |
| COc1ccc(-c2nc3ccc(C)cc3[nH]2)cc1OC | MCF7 | cell growth or viability | – | MTT | 48 h | – | > 100 |
| N#Cc1ccc(COC[C@H]2O[C@@H](n3c(NCc4ccc(Cl)c(Cl)c4)nc4c(N)ncnc43)[C@H](O)[C@@H]2O)cc1 | FaDu | cell growth or viability | – | – | 72 h | – | > 20 |
| CC(NCCc1ccc(O)cc1)C(O)c1ccc(O)cc1 (centres unmarked) | THP-1 | TNF-α release | inhibitor | – | 17 h | LPS-stimulated | 3.5 |
| CCN(CC)CCOC(=O)C1(c2ccc([N+](=O)[O-])cc2)CCCC1 | FaDu | cell growth or viability | – | – | 72 h | – | > 20 |
| Nc1ncnc2c1ncn2[C@@H]1O[C@H](CO)[C@@H](O)[C@H]1O | HEp-2 | cell growth or viability | – | WST-1 | 48 h | – | 49.1 |
| COc1ccc(-c2nc3ccc(C)cc3[nH]2)cc1O | MCF7 | cell growth or viability | – | MTT | 48 h | – | 23.7 |
| Cc1[nH]c2ccccc2c1CCNCc1ccc(/C=C/C(=O)NO)cc1 | C13 | cell growth or viability | – | crystal violet | – | – | 0.0093 |
| COc1ccc(-c2nc3ccccc3[nH]2)cc1O | MCF7 | cell growth or viability | – | MTT | 48 h | – | 29.7 |
| O=C(/C=C/c1cccc(S(=O)(=O)Nc2ccccc2)c1)NO | SW-620 | cell growth or viability | – | SRB | 48 h | – | 3.23 |
